ChEMBL document CHEMBL3351247 (J Med Chem, 2014)
The source made the active and inactive calls. The calls are words filed in the database; no cut-off is given here.

Legend:
[1] = target: Kappa-type opioid receptor (Homo sapiens, UniProt P41145); test: Agonist activity at human KOR expressed in CHO cells assessed as inhibition of forskolin-induced cAMP accumulation after 30 mins by luminescence assay; type: functional, cell-based
How it was run: (§1)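 CHO cells stably expressing KOR or MOR, plated at 10 000 cells/well and incubated overnight at 37 °C. Compounds given as 10-point serial dilutions (1% DMSO final) with 20 μM forskolin final in HBSS/10 mM HEPES. Incubation 30 min at 37 °C, then detection reagents overnight at room temperature. HitHunter cAMP luminescence read-out; data normalized to vehicle and forskolin-only controls, nonlinear regression.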

[2] = tested on: Rattus norvegicus; test: Toxicity in Sprague-Dawley rat assessed as inactive lever pressing during reinstatement period at 0.3 mg/kg, ip; type: organism-based; set-up: dose 0.3 mg/kg, route intraperitoneal; settings: in vivo
How it was run: (§2)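 Male Sprague-Dawley rats (300–350 g) trained to IV cocaine self-administration (0.5 mg/kg/infusion) on FR5 in 2 h daily sessions, then extinction with saline-heparin and cocaine-prime (20 mg/kg) reinstatement. Agonist given ip in DMSO:Tween 80:water 2:1:7 10 min before prime.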

[3] = tested on: Rattus norvegicus; test: Inhibition of cocaine-prime-induced reinstatement in Sprague-Dawley rat at 1 mg/kg, ip administered 10 mins prior to cocaine challenge relative to vehicle-treated control; type: functional, organism-based; set-up: dose 1 mg/kg
How it was run: (§3)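 Male Sprague-Dawley rats (300–350 g) self-administered IV cocaine (0.5 mg/kg/infusion, jugular cannula) in daily 2 h sessions on FR5 until stable (<20% variation over 3 days). Extinction with saline-heparin and no light cue until responses fell below 20% of baseline. Agonist given ip in DMSO:Tween 80:water 2:1:7 10 min before a cocaine prime (20 mg/kg). Active lever presses recorded.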

[4] = tested on: Rattus norvegicus; test: Toxicity in Sprague-Dawley rat assessed as inactive lever pressing during reinstatement period at 1 mg/kg, ip; type: organism-based; set-up: dose 1 mg/kg, route intraperitoneal; settings: in vivo; how it was run: as §2
[5] = target: Mu-type opioid receptor (Homo sapiens, UniProt P35372); test: Agonist activity at human MOR expressed in CHO cells assessed as inhibition of forskolin-induced cAMP accumulation after 30 mins by luminescence assay; type: functional, cell-based; how it was run: as §1
Sequence of Mu-type opioid receptor (P35372 whole entry): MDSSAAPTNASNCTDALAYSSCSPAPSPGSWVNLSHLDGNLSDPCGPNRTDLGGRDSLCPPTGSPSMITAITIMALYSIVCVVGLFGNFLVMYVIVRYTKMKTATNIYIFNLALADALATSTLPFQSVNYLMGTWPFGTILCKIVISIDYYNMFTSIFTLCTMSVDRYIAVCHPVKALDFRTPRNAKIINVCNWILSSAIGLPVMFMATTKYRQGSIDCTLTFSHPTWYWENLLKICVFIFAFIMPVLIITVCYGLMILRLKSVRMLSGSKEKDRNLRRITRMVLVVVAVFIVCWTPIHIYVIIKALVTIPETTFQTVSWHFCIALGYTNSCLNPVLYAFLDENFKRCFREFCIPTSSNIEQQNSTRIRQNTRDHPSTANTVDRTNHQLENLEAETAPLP

[6] = tested on: Rattus norvegicus; test: Toxicity in Sprague-Dawley rat assessed as inactive lever pressing during extinction period at 1 mg/kg, ip; type: organism-based; set-up: dose 1 mg/kg, route intraperitoneal; settings: in vivo; how it was run: as §2
[7] = tested on: Rattus norvegicus; test: Toxicity in Sprague-Dawley rat assessed as inactive lever pressing during extinction period at 0.3 mg/kg, ip; type: organism-based; set-up: dose 0.3 mg/kg, route intraperitoneal; settings: in vivo; how it was run: as §2
[8] = tested on: Rattus norvegicus; test: Toxicity in Sprague-Dawley rat assessed as inactive lever pressing during self administration period at 1 mg/kg, ip; type: organism-based; set-up: dose 1 mg/kg, route intraperitoneal; settings: in vivo; how it was run: as §2
[9] = tested on: Rattus norvegicus; test: Toxicity in Sprague-Dawley rat assessed as inactive lever pressing during self administration period at 0.3 mg/kg, ip; type: organism-based; set-up: dose 0.3 mg/kg, route intraperitoneal; settings: in vivo; how it was run: as §2
[10] = tested on: Rattus norvegicus; test: Inhibition of cocaine-prime-induced reinstatement in Sprague-Dawley rat at 0.1 to 0.3 mg/kg, ip administered 10 mins prior to cocaine challenge relative to vehicle-treated control; type: functional, organism-based; how it was run: as §3
[11] = tested on: Rattus norvegicus; test: Inhibition of cocaine-prime-induced reinstatement in Sprague-Dawley rat at 0.3 to 1 mg/kg, ip administered 10 mins prior to cocaine challenge relative to vehicle-treated control; type: functional, organism-based; how it was run: as §3

Sequence of Kappa-type opioid receptor (P41145 whole entry): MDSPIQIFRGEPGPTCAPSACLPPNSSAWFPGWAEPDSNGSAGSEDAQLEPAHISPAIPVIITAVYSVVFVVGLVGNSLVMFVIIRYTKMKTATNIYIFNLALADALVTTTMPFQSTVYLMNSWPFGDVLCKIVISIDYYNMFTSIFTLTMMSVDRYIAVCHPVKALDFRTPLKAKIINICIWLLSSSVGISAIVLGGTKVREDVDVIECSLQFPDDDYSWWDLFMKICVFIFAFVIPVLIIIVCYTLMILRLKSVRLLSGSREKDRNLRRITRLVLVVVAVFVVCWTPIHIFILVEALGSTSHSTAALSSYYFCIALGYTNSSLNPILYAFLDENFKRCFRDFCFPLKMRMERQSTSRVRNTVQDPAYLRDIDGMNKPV

Row | Compound | EC50 [1] | Emax [1] | Activity [2] | inhibition [3] | Activity [4] | EC50 [5] | Activity [6] | Activity [7] | Activity [8] | Activity [9] | inhibition [10] | inhibition [11]
1 | COC(=O)[C@@H]1C[C@H](OC(C)=O)C(=O)[C@H]2[C@@]1(C)CC[C@H]1C(=O)O[C@H](c3ccoc3C)C[C@]21C | 0.41 nM | 100% | Non-toxic | inactive | Non-toxic | ≥ 10000 nM | Non-toxic | Non-toxic | Non-toxic | Non-toxic |  | 
2 | C#Cc1occc1[C@@H]1C[C@]2(C)[C@H]3C(=O)[C@@H](OC(C)=O)C[C@@H](C(=O)OC)[C@]3(C)CC[C@H]2C(=O)O1 | 0.019 nM | 100% | Non-toxic |  | Non-toxic | ≥ 10000 nM | Non-toxic | Non-toxic | Non-toxic | Non-toxic | Active | 
3 | COC(=O)[C@@H]1C[C@H](OC(C)=O)C(=O)[C@H]2[C@@]1(C)CC[C@H]1C(=O)O[C@H](c3ccoc3Br)C[C@]21C |  |  | Non-toxic |  | Non-toxic | ≥ 10000 nM | Non-toxic | Non-toxic | Non-toxic | Non-toxic |  | Active
